We go through one molecule from article PMC4377730 (Theranostics, 2015).

The series is described as follows: [18F]FDG-PET in patients. The class given is in vivo, human. A digest of the protocol:
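Patients fasted 6 h, and blood glucose was checked just before injection to be below 150 mg/dL. They received 300-500 MBq [18F]FDG, with PET/CT started 90 min p.i. at 2 min per bed position. A low-dose CT (120 […], 20 mAs) in shallow inspiration provided attenuation correction. Emission data were corrected for randoms, dead time, scatter and attenuation. Read-outs were SUVmean/SUVmax.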

[1] abbreviates: NSCLC lesion, patient with T-cell lymphoma and NSCLC.
[2] abbreviates: bone marrow (BM), patient with multiple myeloma.
The mark [3] stands for this setting: hottest lesion in the 5th rib left, patient with multiple myeloma.
The mark [4] stands for this setting: lymphoma lesion, patient with T-cell lymphoma and NSCLC.
Where [5] appears, read: nodal lesions, patient with chronic lymphocytic leukemia and suspected transformation into aggressive B-cell lymphoma.

Turning to `O=C[C@H]([18F])[C@@H](O)[C@H](O)[C@H](O)CO` [[^18F]FDG, 2-[^18F]Fluoro-2-desoxyglucose], the SUVmax is, setting by setting: under setting [1], 38.57; under setting [2], 6.24; under setting [3], 8.06; under setting [4], 50.91; under setting [5], 5.94. Besides, the SUVmean runs as follows: under setting [1], 26.36; under setting [2], 3.77; under setting [3], 5.23; under setting [4], 29.82; under setting [5], 3.66.
